Screening results from PubChem.
TNF necrop inh – TNF-alpha cell death inhibition in Jurkat FADD-/- cells; Jurkat FADD-/- TNF necroptosis rescue, ATP luminescence, 24 h; 0 = TNF only, 100 = no-TNF cells; activation (protection from cell death), % at 10 µM; 0.068% of 220,000 active;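 active = activation, meaning protection from cell death, of at least 50% relative to plate controls; inactive = activation below 50%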;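 also: necroptosis triggered by 40 ng/mL TNF-alpha added together with compound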
Dynein cargo inh – blocks dynein driven cargo transport along microtubules. 3617.4 mouse cells, GR-EGFP nuclear translocation imaging; test concentration mostly 20 µM; stimulated with dexamethasone, 1 µM; stronger effect = lower value. z-score, hits read low. 0.47% of 220,000 active. AID 1381;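 active = plate z-score of nuclear minus cytoplasmic receptor signal below a set negative limit, without overly bright fluorescence or cell loss, cut at about -3.5 in these data, passing the limit was not always enough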;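 also: z-score of nuclear minus cytoplasmic ring GR-EGFP intensity difference per well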
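Schedule: 48 h induction, then 1 h compound, then 30 min agonist, 37 °C. Buffer or medium: tetracycline-free induction medium containing charcoal-stripped FBS. Reagent: 1.0 µM final dexamethasone stimulus. Evaluation: nuclear versus cytoplasmic GR-EGFP signal, averaged per well. Signal: high-content fluorescence imaging after fixation.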
Furin inh – inhibitors of human furin | AID 463115 | purified furin, fluorogenic substrate cleavage | 0.061% of 220,000 active | P09958 | inhibition, % at 20 µM or 30 µM; in the data active = inhibition above about 25%
Target sequence (P09958 108-714 limits assumed): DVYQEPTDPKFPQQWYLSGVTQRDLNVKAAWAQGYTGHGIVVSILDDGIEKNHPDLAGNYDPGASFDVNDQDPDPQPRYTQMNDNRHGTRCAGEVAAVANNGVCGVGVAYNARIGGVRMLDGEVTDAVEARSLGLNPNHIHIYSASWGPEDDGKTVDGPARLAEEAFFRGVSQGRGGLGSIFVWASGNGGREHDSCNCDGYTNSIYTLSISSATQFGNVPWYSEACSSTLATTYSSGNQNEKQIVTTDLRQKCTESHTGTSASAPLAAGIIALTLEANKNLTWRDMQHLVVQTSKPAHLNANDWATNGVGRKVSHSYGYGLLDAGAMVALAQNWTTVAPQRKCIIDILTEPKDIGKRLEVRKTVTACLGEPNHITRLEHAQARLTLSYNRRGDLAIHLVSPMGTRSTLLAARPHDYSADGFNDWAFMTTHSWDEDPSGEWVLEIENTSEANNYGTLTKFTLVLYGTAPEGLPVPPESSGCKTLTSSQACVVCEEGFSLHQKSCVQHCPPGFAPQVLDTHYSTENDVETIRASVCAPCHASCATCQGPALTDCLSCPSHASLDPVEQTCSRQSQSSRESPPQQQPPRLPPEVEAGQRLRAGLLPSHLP
L929 necroptosis – blocks zVAD induced death of L929 cells; viability rescue, % at 10 µM; L929 zVAD necroptosis rescue, ATP luminescence, 24 h; with zVAD 60 µM; AID 1377; 0.38% of 220,000 active;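 active = activation, scaled between plate controls, above about 75%, limit read from the data; inactive = activation under that limit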;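 also: 0% = zVAD with DMSO and 100% = DMSO alone without zVAD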
Autophagy mod – alters autophagy in cells; AID 463193; calls only at 10 µM (by protocol); MEF GFP-LC3 puncta imaging; test concentration mostly 10 µM; 0.98% of 190,000 active;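 active = percentage of spot-positive cells more than 3 SD above its plate mean, without a fluorescence outlier flag or 80% toxicity; inconclusive = no clear call, values can overlap the other calls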;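 also: spot-positive cell cutoff set from DMSO-treated cells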
HSV augment – increases HSV replication in cells. HSV replication augmentation in cells, fold increase. maximum fold increase. 0.005% of 220,000 active; in the data active = maximum fold increase above about 1.5; inconclusive = no clear call, values can overlap the other calls; tested in PC3 cells
Dynein confirm – dynein cargo transport inhibition, confirmation | shares compounds with Dynein cargo inh | 3617.4 GR-EGFP nuclear translocation imaging, dexamethasone-induced | calls only at 20 µM | 69% of 1,000 active | AID 463116;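 active = inhibition of receptor movement into the nucleus at or above a set limit in both runs, with normal cell brightness and cell count; inconclusive = limit reached in only one run, brightness and count normal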;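 also: dexamethasone at 1 µM final in well for 30 min; nuclear minus cytoplasmic GR-EGFP mean intensity difference in channel 2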
* = called active by the depositor; i = inactive; ? = inconclusive; nt = no result shown; + = active, no number. Sampled rows, rich in hits. Any-hit rate of the full collection: about 1.8%.

SMILES	TNF necrop inh	Dynein cargo inh	Furin inh	L929 necroptosis	Autophagy mod	HSV augment	Dynein confirm
CC(=O)Nc1sc(/C(C#N)=C\c2cccc(Cl)c2)nc1-c1ccc(C)cc1	1.8	-5.87	-17.2	1.6	?	nt	i
COc1ccc(NC(=O)c2cc(-c3ccco3)nc3ccccc23)cc1S(=O)(=O)N1CCOCC1	-13.3	0.326	-10.8	0.9	nt	i	nt
O=C(/C=C/c1cccc([N+](=O)[O-])c1)n1cnc2ccccc21	9.4	-5.07*	-34.9	-1.8	i	i	+
COc1cc(C(Nc2ccccn2)c2ccc3ccc(C)nc3c2O)cc(OC)c1O (stereo not given)	-11.8	-3.64*	-14.1	15.7	i	i	+
CCn1cc(Br)c(C(=O)Nc2nccs2)n1	0.3	0.0852	-26.2	6.6	i	i	nt
CCN1CCCC1CN(Cc1cc2ccc(C)cc2[nH]c1=O)C(=S)Nc1ccc(F)cc1 (stereo not given)	-4.5	1.26	-4.9	-0.1	i	i	nt
Cc1ccc(C(=O)NC(C#N)=C(Cl)Cl)cc1	73.8*	-4.25*	-2.0	62.1	i	i	+
Cc1cc2nccc(-c3ccc(Cl)c([N+](=O)[O-])c3)n2n1	0.9	2.22	-28.8	5.2	i	i	nt
COC(=O)NC(=C(Cl)Cl)S(=O)(=O)c1ccccc1	-18.8	-5.83*	-8.3	-0.9	i	i	+
O=C(/C=C/c1cccc([N+](=O)[O-])c1)N1CCOCC1	-0.2	-0.0471	-4.9	0.8	i	i	nt
O=C1C=CC(=O)N1CCNc1ncc(C(F)(F)F)cc1Cl	-10.4	-5.45*	-7.3	38.0	i	i	+
Cc1cccc(N(CC(=O)O)CC(=O)O)c1	1.0	0.243	-12.1	0.1	i	i	nt
O=C1ON=C(c2ccccc2)/C1=C/c1ccc(-c2ccccc2[N+](=O)[O-])o1	-2.1	-5.89*	-0.5	1.4	i	i	+
O=C(NCc1cccnc1)C1CC(=O)N(CCc2ccccc2)C1 (stereo not given)	-0.3	0.0146	-18.7	0.4	i	i	nt
CC[n+]1c(/C=C/C=C/N(C(C)=O)c2ccccc2)sc2ccccc21	-11.5	-3.88*	-1.5	-0.5	+	nt	+
COc1ccc(/C=N/NC(=O)C(=O)Nc2ccccn2)cc1OC	-0.2	0.526	8.7	0.8	i	i	nt
CC(C)c1ccc(CN2CCN(C(=O)CCl)CC2)cc1	-13.3	-5.92*	-16.6	-3.0	i	i	+
Cc1ccc(CN2CCN(/N=C/c3cc(Br)cc(Br)c3O)CC2)cc1	1.0	1.12	-22.6	nt	i	i	nt
O=[N+]([O-])c1cc([N+](=O)[O-])c2cccnc2c1Oc1ccccc1O	-7.6	-4.38*	-3.1	1.8	i	i	+
CCCCn1c(CCC)nc([N+](=O)[O-])c1Sc1ccc(Cl)cn1	-10.9	-3.63*	-11.1	-1.5	i	i	+
CNc1ncc(C(=O)c2ccccc2)s1	4.8	0.366	-5.6	3.7	i	i	nt
Fc1ccc(CNc2nc(-c3ccco3)cc(C(F)(F)F)n2)cc1	1.8	-4.39*	-7.6	1.9	i	i	i
CCCn1c(SCC(=O)N2CCCc3ccccc32)nc2c1c(=O)n(C)c(=O)n2C	0.8	-0.546	-25.8	-0.5	i	nt	nt
Cc1occc1-c1nnc(SCC(=O)N2CCc3ccccc32)o1	-2.4	-4.01*	-24.3	0.5	i	i	i
C=C1c2cc3c(cc2NC(=S)N1Cc1ccccc1)OCO3	-0.2	2.45	0.1	0.3	nt	i	nt
O=C(Cc1ccccc1)Nc1c[nH]c(=O)[nH]c1=O	2.1	0.993	-6.9	0.2	i	i	nt
O=S(=O)(CCN(CCS(=O)(=O)C(F)(F)F)CC1CCCO1)C(F)(F)F (stereo not given)	-7.5	-4.11*	-21.2	3.1	i	i	?
